Legend:
[1] = target: T1, Muscarinic acetylcholine receptor M2 (Rattus norvegicus, UniProt P10980); assay: The compound was tested in vitro for binding activity against M2 muscarinic receptor in homogenates of the brainstem of rat using [3H]quinuclidinyl benzilate (QNB) as radioligand; type: tissue-based, Brain
T1 sequence (P10980 whole entry): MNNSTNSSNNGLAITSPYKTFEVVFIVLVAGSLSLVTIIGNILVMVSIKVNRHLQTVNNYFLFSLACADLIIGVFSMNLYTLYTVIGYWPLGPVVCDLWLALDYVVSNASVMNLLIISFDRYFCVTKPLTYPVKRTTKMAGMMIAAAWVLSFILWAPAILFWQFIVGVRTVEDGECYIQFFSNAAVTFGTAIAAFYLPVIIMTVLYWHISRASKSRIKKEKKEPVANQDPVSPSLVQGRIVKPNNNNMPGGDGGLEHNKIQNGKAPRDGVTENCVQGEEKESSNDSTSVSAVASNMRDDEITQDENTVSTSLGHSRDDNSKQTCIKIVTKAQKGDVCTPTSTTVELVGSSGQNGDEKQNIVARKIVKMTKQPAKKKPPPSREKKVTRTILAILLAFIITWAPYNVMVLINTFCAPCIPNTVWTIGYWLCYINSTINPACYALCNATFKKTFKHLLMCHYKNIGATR
Procedure, shortened: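 Competition binding on rat brainstem homogenate with [3H]-QNB in 50 mM Tris buffer (pH 7.4) for 90 min at 25 °C. Separation is by rapid GF-B filtration with scintillation counting. 2 μM atropine defines non-specific binding. DMSO stays under 0.1%. Ki is taken from IC50 via Cheng–Prusoff using radioligand concentration and Kd.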

[2] = target: T2, Muscarinic acetylcholine receptor M1 (Rattus norvegicus, UniProt P08482); assay: The compound was tested in vitro for binding activity against M1 muscarinic receptor in homogenates of the cerebral cortex of rat using [3H]pirenzepine as radioligand; type: tissue-based
T2 sequence (P08482 whole entry): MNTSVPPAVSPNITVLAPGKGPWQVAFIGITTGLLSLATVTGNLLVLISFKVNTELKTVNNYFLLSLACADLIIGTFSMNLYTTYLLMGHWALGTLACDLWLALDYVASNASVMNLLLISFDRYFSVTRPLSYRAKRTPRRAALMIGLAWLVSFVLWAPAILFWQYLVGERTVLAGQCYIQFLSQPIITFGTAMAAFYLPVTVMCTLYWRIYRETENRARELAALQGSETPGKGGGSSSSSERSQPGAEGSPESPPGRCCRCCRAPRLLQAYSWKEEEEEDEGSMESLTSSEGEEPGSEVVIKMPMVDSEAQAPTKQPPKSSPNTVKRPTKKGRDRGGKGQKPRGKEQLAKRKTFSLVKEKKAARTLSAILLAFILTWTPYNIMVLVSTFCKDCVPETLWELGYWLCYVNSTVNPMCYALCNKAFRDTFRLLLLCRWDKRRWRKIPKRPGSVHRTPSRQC
Procedure, shortened: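 Rat cerebral cortex homogenate with [3H]-pirenzepine in 50 mM Tris buffer pH 7.4, 25 °C for 90 min. Bound ligand is separated by rapid GF-B filtration and counted by liquid scintillation. Non-specific binding is defined with 2 μM atropine. Compounds in DMSO, below 0.1% final. Ki = IC50/(1 + L/Kd) by Cheng–Prusoff.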

| SMILES | -Log Ki [1] | Ki [2] [nM] | Ki [1] [nM] |
| --- | --- | --- | --- |
| C[C@H]1CCC[C@H](/C=C/[C@@H]2[C@H]3COC(=O)[C@H]3C[C@H]3CCCC[C@@H]32)N1C (stereo in doubt) | 6.4 | 501 | – |
| C[C@H]1CCC[C@H](/C=C/[C@H]2[C@H]3COC(=O)[C@H]3C[C@H]3CCCC[C@@H]32)N1C (stereo in doubt; 2) | – | 39.8 | 7.94 |
| C[C@H]1CCC[C@H](/C=C/[C@@H]2[C@H]3COC(=O)[C@H]3C[C@H]3CCCC[C@@H]32)N1C (stereo in doubt; 3) | – | 631 | 398 |
| C[C@H]1CCC[C@H](/C=C/[C@H]2[C@H]3COC(=O)[C@H]3C[C@H]3CCCC[C@@H]32)N1C (stereo in doubt) | – | 1000 | 794 |
| C[C@@H]1OC(=O)[C@H]2C[C@H]3CCCC[C@@H]3[C@@H](/C=C/[C@H]3CCC[C@H](C)N3C)[C@@H]12 [HIMBACINE] | – | 79.4 | 12.6 |

From ChEMBL document CHEMBL1134963, “Synthesis and muscarinic M(2) subtype antagonistic activity of enantiomeric pairs of 3-demethylhimbacine (3-norhimbacine) and its C(4)-epimer” (Bioorg Med Chem Lett, 2002)
